Screening results deposited in PubChem BioAssay by several laboratories.
Sampled rows, rich in hits. Any-hit rate of the full collection: about 4.9%.
STAT1 activator = STAT1 signaling activation; NIH 3T3 STAT1-luciferase reporter, IFN-gamma, luminescence; 100% = IFN-gamma alone, no compound; activation (% of control), % at 5.5 µM; 200,000 compounds, 2.6% hits;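 active means activation above the screen-wide mean activation plus 3 SD, cut at about 130% in these data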
STAT1 blocker = reduces IFN-gamma driven STAT1 reporter signal; NIH 3T3 STAT1-luciferase reporter, luminescence; inhibition, % at 5.5 µM; 200,000 compounds, 0.35% hits; AID 920;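 active means inhibition above a set limit, the mean inhibition across all tested compounds plus 3 SD, cut at about 34% in these data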
NF-kB neuron act = raises NF-kB expression in human neuronal cells. NF-kB reporter expression; stronger effect = higher value. fold change at 12.5 µM. 190,000 compounds, 1.6% hits. AID 1239; in the data active means fold change above about 3.3
STAT3 activator = activators of IL-6 induced STAT3 signaling | U3A cells, IL-6 STAT3-luciferase reporter, luminescence; 100% = signal with IL-6 EC80 alone | activation (% of control), % at 5.6 µM | AID 871 | 190,000 compounds, 0.91% hits;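 active means activation above the screen-wide mean of compound activation plus 3 SD, cut at about 130% in these data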
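System – human U3A cells carrying STAT3-luciferase construct · Probe or stimulus – Interleukin-6, 33 ng/mL · Schedule – compound 1 h, then IL-6 6 h at 37 °C · Signal – luminescence from STAT3-driven luciferase reporter · Evaluation – percent of IL-6-only median luminescence · Benchmarks – IL-6-only high control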
APP 5'UTR act = activates APP 5'UTR luciferase reporter; 190,000 compounds, 1% hits; AID 1276; activation, % at 2 µM; SH-SY5Y APP 5'UTR luciferase reporter, luminescence; zero percent = DMSO vehicle wells;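 active means activation above a set limit, based on mean plus 3 SD of controls, cut at about 140% in these data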
STAT3 inh-1 = inhibitors of IL-6 induced STAT3 signaling | U3A cells, IL-6 STAT3-luciferase reporter, luminescence; host cell line lacks STAT1 | inhibition, % at 5.5 µM | 190,000 compounds, 0.89% hits;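 active means inhibition above the mean inhibition across all screened compounds plus 3 SD, cut at about 44% in these data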
STAT3 inh-2 = confirmation of STAT3 signaling inhibitors; inhibition, % at 5.7 µM; shares compounds with STAT3 inh-1; 1,200 compounds, 45% hits; U3A cells, IL-6 STAT3 luciferase reporter, luminescence; cell line lacks STAT1;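 active means inhibition above the hit cutoff computed for the primary STAT3 screen, cut at about 44% in these data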
NFkB inh STAT3ct = NF-kappaB inhibition in STAT3 inhibitor counter-screen; shares compounds with STAT3 inh-1; HEK293T NF-kB luciferase reporter, TNF-alpha induced; inhibition, % at 5.7 µM; 1,200 compounds, 36% hits; AID 1308;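 active means inhibition above the mean of solvent-only control wells plus 3 SD, cutoff set per campaign, cut at about 13% in these data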
STAT1 inh STAT3c = STAT1 inhibition in STAT3 inhibitor counter-screen | NIH 3T3 STAT1-luciferase reporter, IFN-gamma induced, luminescence | inhibition, % at 5.7 µM | 1,200 compounds, 27% hits | AID 1317 | shares compounds with STAT3 inh-1;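 active means inhibition above the mean plus 3 SD of solvent-only control wells, limit set per screening run, cut at about 16% in these data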
Of the large screens only hits and unclear results are named; the others gave an inactive call (follow-up assays come after a bar, where shown).

Cc1ccc(C)c(N(CC(=O)Nc2ccc(-c3nc4ccc(C)cc4s3)cc2)S(C)(=O)=O)c1	none
Cc1ccc(C(=O)/C=C2\NCC(C)NC2=O)cc1 (stereo not drawn)	STAT3 inh-1 65.1 | STAT3 inh-2 inactive | NFkB inh STAT3ct inactive | STAT1 inh STAT3c inactive
CCOC(=O)c1c(C)[nH]c(C)c1C(=O)COc1ncnc2cc([N+](=O)[O-])ccc12	none
CNC1=C(N(C(C)=O)c2ccc(Br)cc2)C(=O)c2ccccc2C1=O	STAT3 inh-1 49 | STAT3 inh-2 53 | NFkB inh STAT3ct 31 | STAT1 inh STAT3c 41
Cc1[nH]nc2c1C1(CCN(C(=O)OCc3ccccc3)CC1)C(C#N)=C(N)O2	STAT3 inh-1 49 | STAT3 inh-2 inactive | NFkB inh STAT3ct inactive | STAT1 inh STAT3c inactive
C=CCN(C(=O)c1ccccn1)C(C(=O)NCc1ccccc1)c1ccccc1F (stereo not drawn)	none
COc1cc2c(cc1OC)C1=NC(=O)CN1C(SCc1ccccc1C)=N2	STAT3 inh-1 47.1 | STAT3 inh-2 inactive | NFkB inh STAT3ct 19.5 | STAT1 inh STAT3c inactive
Cc1ncoc1C(=O)Nc1nccs1	none
O=S(=O)(c1ccc(N2CCCC2)cc1)C(F)(F)F	STAT3 inh-1 44 | STAT3 inh-2 inactive | NFkB inh STAT3ct inactive | STAT1 inh STAT3c inactive
Cc1cc(N2CCCCC2)nc(NCc2ccccc2)n1	STAT3 inh-1 46 | STAT3 inh-2 inactive | NFkB inh STAT3ct inactive | STAT1 inh STAT3c 21
Cc1cccc(NC(=O)c2ccc(CN3CCN(Cc4ccccc4)CC3)cc2)c1	STAT3 inh-1 63 | STAT3 inh-2 62 | NFkB inh STAT3ct 14 | STAT1 inh STAT3c inactive
CCCc1cc(=O)[nH]c(SCC(=O)Nc2cc(C)on2)n1	none
CCOC(=O)C1=C(Cc2ccc(C)cc2)C(=O)c2ccccc2C1=O	STAT3 inh-1 60 | STAT3 inh-2 60 | NFkB inh STAT3ct inactive | STAT1 inh STAT3c inactive
CCn1c(=O)ccc2cc([N+](=O)[O-])ccc21	none
Cc1ccc(C)c(NC(=O)c2ccccn2)c1	none
Cc1nc(NC(=O)C2CC2)sc1C	none
COc1ccc(N2C(=O)C(CC(=O)Nc3ccc(F)cc3)N(CCc3ccc(OC)c(OC)c3)C2=O)cc1 (stereo not drawn)	none
CCOC(=O)c1ccc(NC(=O)c2cn(-c3ccccc3)nc2-c2ccncc2)cc1	none
CCCCOc1ccc(C(=O)Nc2ccncc2)cc1	STAT3 inh-1 79 | STAT3 inh-2 79 | NFkB inh STAT3ct inactive | STAT1 inh STAT3c inactive
O=[N+]([O-])c1ccccc1NCCNc1ncc(C(F)(F)F)cc1Cl	none
O=C(Nc1ccc(NC(=O)c2cc3ccccc3o2)cc1)c1ccc2c(c1)OCCO2	STAT3 inh-1 47 | STAT3 inh-2 51 | NFkB inh STAT3ct 54 | STAT1 inh STAT3c 23
Oc1ccc(N=Nc2ccc3c(c2)OCCO3)c2cccnc12	STAT3 inh-1 63 | STAT3 inh-2 inactive | NFkB inh STAT3ct inactive | STAT1 inh STAT3c inactive
CC1(C(=O)OCC(=O)Nc2cccc(S(=O)(=O)NC3=NCCCCC3)c2)CC1(Cl)Cl (stereo not drawn)	none
Cc1cc([N+](=O)[O-])cnc1Sc1nccn1C	none
COc1cc(/C=N/Nc2snc(SC)c2C#N)cc(OC)c1OC	STAT3 inh-1 59 | STAT3 inh-2 inactive | NFkB inh STAT3ct inactive | STAT1 inh STAT3c inactive
NC(=O)c1c(-c2ccc(Cl)cc2Cl)csc1NC(=O)Cc1ccccc1	STAT3 inh-1 44 | STAT3 inh-2 72 | NFkB inh STAT3ct 23 | STAT1 inh STAT3c inactive
